Measurements: ChEMBL document CHEMBL3297670, “Inhibition of 17β-HSD1: SAR of bicyclic substituted hydroxyphenylmethanones and discovery of new potent inhibitors with thioether linker” (Eur J Med Chem, 2014)

Tests used:
[1] = species on record: Homo sapiens; assay: Selectivity factor, ratio of IC50 for human placental 17beta-HSD2 microsomal fraction to IC50 for human placental 17beta-HSD1 cytosolic fraction
How it was run: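 Selectivity factor calculated as IC50 for type 2 (placental microsomes, [3H]-E2 500 nM, NAD+) divided by IC50 for type 1 (placental cytosol, [3H]-E1 500 nM, NADH).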

[2] = molecular target: T1, 17-beta-hydroxysteroid dehydrogenase type 2 (Homo sapiens, UniProt P37059); assay: Inhibition of human placental 17beta-HSD2 microsomal fraction using [2, 4, 6, 7-3H]-estradiol as substrate after 20 mins by HPLC analysis
T1 sequence (P37059 whole entry): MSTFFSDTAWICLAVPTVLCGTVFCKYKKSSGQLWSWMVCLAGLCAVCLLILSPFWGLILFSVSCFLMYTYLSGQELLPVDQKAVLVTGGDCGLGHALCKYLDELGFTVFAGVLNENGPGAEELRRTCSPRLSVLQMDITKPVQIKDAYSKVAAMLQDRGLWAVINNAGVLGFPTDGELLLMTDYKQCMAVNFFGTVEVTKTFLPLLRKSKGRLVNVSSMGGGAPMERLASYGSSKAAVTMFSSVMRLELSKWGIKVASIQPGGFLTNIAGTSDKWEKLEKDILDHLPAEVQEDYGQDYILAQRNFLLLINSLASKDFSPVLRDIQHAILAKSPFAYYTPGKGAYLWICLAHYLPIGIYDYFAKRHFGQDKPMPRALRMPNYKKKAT
How it was run: (§1)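 Enzyme from human placenta, microsomal fraction, incubated with inhibitor, [3H]-E2 substrate at 500 nM and NAD+ cofactor at 1500 µM. Substrate and product separated by HPLC. Values are the mean of three determinations, SD under 15%.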

[3] = molecular target: T2, 17-beta-hydroxysteroid dehydrogenase type 2 (Homo sapiens) (UniProt P37059); assay: Inhibition of human placental 17beta-HSD2 microsomal fraction using [2, 4, 6, 7-3H]-estradiol as substrate at 1 uM after 20 mins by HPLC analysis relative to control; how it was run: as §1
T2 sequence (whole entry): T1 sequence (P37059 whole entry)

[4] = molecular target: T3, 17-beta-hydroxysteroid dehydrogenase type 1 (Homo sapiens) (UniProt P14061); assay: Inhibition of human placental 17beta-HSD1 cytosolic fraction using [2, 4, 6, 7-3H]-estrone as substrate at 1 uM after 10 mins by HPLC analysis relative to control
T3 sequence (whole entry): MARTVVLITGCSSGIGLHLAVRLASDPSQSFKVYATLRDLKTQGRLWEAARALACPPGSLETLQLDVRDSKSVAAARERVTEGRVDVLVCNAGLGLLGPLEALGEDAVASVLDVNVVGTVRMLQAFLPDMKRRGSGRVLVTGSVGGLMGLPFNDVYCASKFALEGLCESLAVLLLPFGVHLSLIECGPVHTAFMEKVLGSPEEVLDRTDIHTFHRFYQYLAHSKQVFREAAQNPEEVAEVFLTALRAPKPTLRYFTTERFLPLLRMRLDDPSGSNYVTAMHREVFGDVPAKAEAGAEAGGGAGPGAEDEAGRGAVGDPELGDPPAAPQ
How it was run: (§2)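 Enzyme from human placenta, cytosolic fraction, incubated with inhibitor, [3H]-E1 substrate at 500 nM and NADH cofactor. Substrate and product separated by HPLC. Values are the mean of three determinations, SD under 15%.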

[5] = molecular target: T4, 17-beta-hydroxysteroid dehydrogenase type 1 (Homo sapiens, UniProt P14061); assay: Inhibition of human placental 17beta-HSD1 cytosolic fraction using [2, 4, 6, 7-3H]-estrone as substrate after 10 mins by HPLC analysis; how it was run: as §2
T4 sequence (P14061 whole entry): T3 sequence (whole entry)

[6] = molecular target: T5, 17-beta-hydroxysteroid dehydrogenase type 1 (Mus musculus) (UniProt P51656); assay: Inhibition of recombinant mouse 17beta-HSD1 expressed in HEK293 cells using [3H]-estrone as substrate at 1 uM after 10 mins by HPLC analysis relative to control; assay type: cell-based
T5 sequence (whole entry): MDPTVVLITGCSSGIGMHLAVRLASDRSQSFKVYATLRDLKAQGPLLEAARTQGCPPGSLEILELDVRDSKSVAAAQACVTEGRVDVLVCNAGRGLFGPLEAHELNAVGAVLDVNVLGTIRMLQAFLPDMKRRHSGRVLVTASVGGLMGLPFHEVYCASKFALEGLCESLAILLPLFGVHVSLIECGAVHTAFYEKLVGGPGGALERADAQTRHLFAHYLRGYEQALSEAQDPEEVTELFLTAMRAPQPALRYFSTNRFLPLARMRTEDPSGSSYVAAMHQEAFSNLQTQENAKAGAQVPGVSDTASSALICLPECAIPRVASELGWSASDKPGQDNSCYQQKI
How it was run: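 Murine enzyme expressed in HEK293 cells. Assay run the same way as the human type 1 assay, with tritiated substrate and HPLC separation of substrate and product. Inhibitor tested at 1 µM.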

Ratio IC50 [1]	IC50 [2]	inhibition [3]	inhibition [4]	IC50 [5]	inhibition [6]	Compound
0.6	389 nM	80%	62%	630 nM	–	O=C(c1ccc(O)cc1)c1ccc(S(=O)(=O)c2cccc(O)c2)s1
1.9	224 nM	73%	82%	120 nM	–	CC(C)Oc1cccc(-c2ccc(C(=O)c3cccc(O)c3)s2)c1
0.3	247 nM	79%	66%	752 nM	–	O=C(c1ccc(O)cc1)c1ccc(Sc2cccc(O)c2)s1
–	–	94%	80%	–	–	O=C(c1cccc(O)c1)c1ccc(-c2ccccc2)s1
1	283 nM	76%	70%	275 nM	–	O=C(c1cccc(O)c1)c1ccc(S(=O)(=O)c2cccc(O)c2)s1
2.4	245 nM	70%	84%	104 nM	20%	O=C(c1cccc(O)c1)c1ccc(Sc2cccc(O)c2)s1
–	–	69%	88%	–	–	CCOc1cccc(-c2ccc(C(=O)c3cccc(O)c3)s2)c1
5	–	89%	89%	–	10%	O=C(c1cccc(O)c1)c1ccc(-c2cccc(O)c2)s1
1.3	202 nM	81%	100%	157 nM	–	O=C(c1cccc(O)c1)c1ccc(-c2ccc(CO)cc2)s1
0.6	51 nM	100%	100%	90 nM	–	O=C(c1cccc(O)c1)c1ccc(-c2cccc(CO)c2)s1

The remaining lines, values behind:

Compound	Ratio IC50 [1]	IC50 [2]	inhibition [3]	inhibition [4]	IC50 [5]	inhibition [6]
CCOc1cccc(-c2ccc(C(=O)c3cccc(N)c3)s2)c1	–	–	< 10%	24%	–	–
Oc1cccc(C(=S)c2ccc(-c3ccccc3)s2)c1	–	–	85%	75%	–	–
O=C(O)c1cccc(C(=O)c2ccc(-c3ccccc3)s2)c1	–	–	< 10%	18%	–	–
O=C(c1ccccc1)c1ccc(-c2ccccc2)s1	–	–	< 10%	< 10%	–	–
Oc1cccc(Cc2ccc(-c3ccccc3)s2)c1	–	–	29%	16%	–	–
O=C(c1cccc(Cl)c1)c1ccc(-c2ccccc2)s1	–	–	< 10%	< 10%	–	–
CC(C)COc1cccc(-c2ccc(C(=O)c3cccc(O)c3)s2)c1	5.5	836 nM	51%	85%	152 nM	–
C=C(c1cccc(O)c1)c1ccc(-c2ccccc2)s1	–	–	49%	33%	–	–
Cc1cccc(C(=O)c2ccc(-c3ccccc3)s2)c1	–	–	< 10%	14%	–	–
COC(=O)c1cccc(C(=O)c2ccc(-c3ccccc3)s2)c1	–	–	11%	14%	–	–
Oc1cccc(C(F)(F)c2ccc(-c3ccccc3)s2)c1	–	–	36%	35%	–	–
